Assay outcomes from PubChem.
Rows were chosen to be rich in hits. Some 1.4% of all compounds tested hit in one or more screens of this group.
Rev-erbA mod – modulators of Rev-erb alpha DNA binding, primary screen, biochemical, FITC-DNA, fluorescence polarization, uHTS | 370,000 tested, 0.79% active | activity, % at 10 µM | Nuclear receptor subfamily 1 group D member 1 (Homo sapiens), P20393 | Rev-erbα–FITC-DNA binding, 90 min | AID 1259318, 2017;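 active = activity above about 14%, limit read from the data; passing the limit was not always enough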;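 note: 0% = DMSO wells with 35 nM protein and 100% = DMSO wells with 750 nM protein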
Target sequence (P20393 whole entry, looked up): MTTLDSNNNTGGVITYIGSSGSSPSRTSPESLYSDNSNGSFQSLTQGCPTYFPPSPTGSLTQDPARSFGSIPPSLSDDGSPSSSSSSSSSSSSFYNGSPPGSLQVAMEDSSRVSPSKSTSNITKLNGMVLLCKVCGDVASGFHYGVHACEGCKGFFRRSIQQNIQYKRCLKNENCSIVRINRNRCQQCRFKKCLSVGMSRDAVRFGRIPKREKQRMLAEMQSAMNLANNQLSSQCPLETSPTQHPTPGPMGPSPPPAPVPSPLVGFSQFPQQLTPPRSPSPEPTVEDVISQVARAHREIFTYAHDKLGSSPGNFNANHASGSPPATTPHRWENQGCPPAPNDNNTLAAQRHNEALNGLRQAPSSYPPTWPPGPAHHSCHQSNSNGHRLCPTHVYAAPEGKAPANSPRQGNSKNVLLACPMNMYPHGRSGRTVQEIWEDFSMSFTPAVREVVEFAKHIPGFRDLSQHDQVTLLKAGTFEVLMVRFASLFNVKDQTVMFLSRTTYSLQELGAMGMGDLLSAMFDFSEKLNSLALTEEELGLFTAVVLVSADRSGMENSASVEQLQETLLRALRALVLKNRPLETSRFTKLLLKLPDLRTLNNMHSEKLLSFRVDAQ
NR2E3 ag-1 – inhibitors of NR2E3-RetCOR corepressor binding, primary screen, NR2E3 agonist project, biochemical, TR-FRET, GST-NR2E3, biotin-RetCOR | 1536-well | inhibition of corepressor binding, % at 4.78 µM | 320,000 tested, 0.12% active | Photoreceptor-specific nuclear receptor (Homo sapiens), Q9Y5X4;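 active = percent inhibition above the cutoff of mean plus 3 SD of all tested compounds, set per screening campaign, cut at about 20% in these data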;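 note: 0% = DMSO wells and 100% = biotin wells as full block of FRET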
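Test system – NR2E3–RetCOR corepressor complex · Quantity – NR2E3 fusion 1.35 nM · Buffer or medium – Tris pH 7.5 · Incubation – Compound–protein incubation for 5 h at 4 °C · Technique – TR-FRET, Eu(K)-anti-GST donor, streptavidin-D2 acceptor, ex 340, em 617/671 nm · Evaluation – percent inhibition of 671/617 nm emission ratio versus biotin and DMSO controls · Plate – 1536-well format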
PG9 Ab binder – binders of HIV-1 gp120 antibody PG9, primary screen, biochemical, TR-FRET | inhibition, % at 6.7 µM | 360,000 tested, 0.43% active | TR-FRET gp120-PG9 antibody binding | HIV-1 gp120 / PG9 antibody interaction; in the data active = inhibition above about 8.5%
NR2E3 ag-2 – NR2E3 agonists in two-hybrid cells, primary screen, cell-based, luminescence, CHO-S, Gal4-NCOR/VP16-NR2E3; Photoreceptor-specific nuclear receptor (Homo sapiens), Q9Y5X4; luciferase; inhibition of corepressor binding, % at 3.98 µM; 360,000 tested, 0.35% active;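 active = inhibition above the mean of all tested compounds plus 3 SD, cut at about 70% in these data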;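 note: 0% = DMSO with NR2E3 transfected cells and 100% = cells lacking NR2E3 construct; higher means lower luciferase signal from less NR2E3 corepressor binding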
NR2E3 ag conf – NR2E3 agonist confirmation in cells, cell-based, luminescence, CHO-S two-hybrid; shares compounds with NR2E3 ag-2; CHO-S mammalian two-hybrid NR2E3-NCOR, luciferase luminescence; 2,300 tested, 51% active; AID 624378, 2012; inhibition, % at 3.98 µM;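 active = average inhibition above a cutoff equal to the mean inhibition of all tested compounds plus one SD, cut at about 70% in these data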;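 note: 0% = DMSO in NR2E3 cells and 100% = DMSO in cells lacking NR2E3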
VP16 counter – GAL4-VP16 reporter modulators, confirmation, counter-screen for NR2E3 agonist project, cell-based, luminescence, CHO-S, high throughput; 2,300 tested, 29% active; AID 624379, 2012; inhibition, % at 3.98 µM; CHO-S GAL4-VP16 luciferase reporter; shares compounds with NR2E3 ag-2;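 active = mean inhibition above a cutoff equal to the average over all tested compounds plus one standard deviation, cut at about 70% in these data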;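 note: luciferase from a UAS reporter driven by GAL4-VP16 transactivation; 0% = DMSO with VP16-transfected cells and 100% = DMSO with cells lacking VP16; higher means less reporter light so more repression of VP16 activity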
Active calls of the source: *.

What do the screens show for `C#CCNC(=O)C[C@H]1C(=O)N(CCCOC)C2=CCCCC[C@]21C(=O)OC`?
Rev-erbA mod: 4.0

Results for O=C(Nc1ccc(Cl)cc1)Nc1nnc(-c2ccncc2)s1 ?
Rev-erbA mod: -21.2; NR2E3 ag-1: 1.7; PG9 Ab binder: -0.1; NR2E3 ag-2: -8.0

How did COc1cc(/C=C2\CC/C(=C\c3cc(OC)c(O)c(OC)c3)C2=O)cc(OC)c1O do in these assays?
Rev-erbA mod: -14.4; NR2E3 ag-1: 7.2; PG9 Ab binder: -6.6; NR2E3 ag-2: 77.2*; NR2E3 ag conf: 96.4*; VP16 counter: 67.4

How did CC(=O)N1c2ccc(S(=O)(=O)N3CCC(C(=O)Nc4cccc(C)n4)CC3)cc2CC1C (stereo not drawn) do in these assays?
Rev-erbA mod: -2.1; NR2E3 ag-1: -3.8; PG9 Ab binder: -2.0; NR2E3 ag-2: 49.7; NR2E3 ag conf: 17.9; VP16 counter: 5.5

Results for CCC(=O)Nc1cccc(NC(=S)NC(=O)c2ccccc2)c1 ?
Rev-erbA mod: -4.7; NR2E3 ag-1: -2.5; PG9 Ab binder: -4.4; NR2E3 ag-2: -29.3

How did O=[N+]([O-])c1ccc(NS(=O)(=O)c2ccc(Cl)c(Cl)c2)cc1 do in these assays?
Rev-erbA mod: -2.8; PG9 Ab binder: 0.1; NR2E3 ag-2: 101.4*; NR2E3 ag conf: 99.3*; VP16 counter: 91.3*

Results for CCCCNC(=O)C[C@H]1C[C@@]2(C(=O)OC)C(=C[C@H](COCc3ccccc3)O[C@@H]2C)N(Cc2ccc3c(c2)OCO3)C1=O ?
Rev-erbA mod: 6.1; PG9 Ab binder: -1.2

How did CCOC(=O)N1CCC(NC(=O)CSCc2nc(-c3ccc(OCC)cc3)oc2C)CC1 do in these assays?
Rev-erbA mod: -7.4; NR2E3 ag-1: -2.5; PG9 Ab binder: -2.3; NR2E3 ag-2: 59.5; NR2E3 ag conf: 43.1; VP16 counter: 33.3

What do the screens show for `CNc1ccc2ncc(-c3ccccc3NC(C)=O)n2n1`?
Rev-erbA mod: -1.6; PG9 Ab binder: 0.8; NR2E3 ag-2: 2.9

How did O=C(Cc1ccccc1)NC1CCCCN(Cc2cccc(Cl)c2)C1=O (stereo not drawn) do in these assays?
Rev-erbA mod: -4.0

How did COC(=O)C1(C)CCc2cc(OC)ccc2C1=O (stereo not drawn) do in these assays?
Rev-erbA mod: 2.8; NR2E3 ag-1: 0.5; PG9 Ab binder: 1.3; NR2E3 ag-2: -15.7

How did CSc1nc(N)nc2c1ncn2CC(=O)N1CCN(Cc2c(C)cc(C)cc2C)CC1 do in these assays?
Rev-erbA mod: -1.0; PG9 Ab binder: 2.2; NR2E3 ag-2: 80.2*; NR2E3 ag conf: 61.8; VP16 counter: 67.6

What do the screens show for `Cc1ccc(C)c(NS(=O)(=O)c2ccc(-c3cnc(C4CC4)o3)cc2)c1`?
Rev-erbA mod: 3.7; NR2E3 ag-1: 4.0; PG9 Ab binder: -0.4; NR2E3 ag-2: 80.3*; NR2E3 ag conf: 59.5; VP16 counter: 40.2

What do the screens show for `COc1ccc(CCN(C)C(=O)Cc2ccc(-c3ccccc3)cc2)cc1OC`?
Rev-erbA mod: -8.9; NR2E3 ag-1: 2.0; PG9 Ab binder: 0.8; NR2E3 ag-2: 84.5*; NR2E3 ag conf: 85.3*; VP16 counter: 60.0

Results for COc1ccc(-c2nn(-c3ccccc3)cc2/C=N/O)cc1OC ?
Rev-erbA mod: -0.1; NR2E3 ag-1: -1.7; PG9 Ab binder: 1.2; NR2E3 ag-2: 60.0; NR2E3 ag conf: 38.2; VP16 counter: 11.2

How did O=C(NCCc1cn2ccccc2n1)c1cc(COc2ccc3ncccc3c2)on1 do in these assays?
Rev-erbA mod: -4.7; NR2E3 ag-1: -0.2; PG9 Ab binder: 0.5; NR2E3 ag-2: 53.3; NR2E3 ag conf: 69.9; VP16 counter: 60.5
